ChEMBL document CHEMBL1147076, “Antitumor activity of MLN8054, an orally active small-molecule inhibitor of Aurora A kinase” (Proc Natl Acad Sci U S A, 2007)
The source made the active and inactive calls. The rule behind the calls is not given here.

Columns and labels:
[1] = target: MAP kinase-activated protein kinase 5 (Homo sapiens) (UniProt Q8IW41); experiment: Activity of human PRAK kinase at 1 uM
How it was run: (§1)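 Single-point screen in a 226-kinase panel run by an outside service. Test compound at 1 μM with ATP at 10 μM in every assay. Other assay conditions are not given.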

[2] = test system: NCI-H460; experiment: Antiproliferative activity against human H460 cells after 96 hrs by BrdU cell proliferation ELISA; format: functional, cell-based; settings: NCI-H460, 96 h
How it was run: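 BrdU incorporation proliferation assay on cultured human tumor lines; IC50 values derived from growth inhibition.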

[3] = target: Ephrin type-A receptor 5 (Homo sapiens) (UniProt P54756); experiment: Activity of human EphA5 kinase at 1 uM
How it was run: (§2)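 Single-point kinase profiling: each kinase in a 226-kinase panel tested with compound at 1 μM and ATP at 10 μM in every assay, run by an external screening service.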

[4] = Inhibition of CDK2E by radioactive flashplate assay
[5] = target: Tyrosine-protein kinase BTK (Homo sapiens) (UniProt Q06187); experiment: Activity of human BTK kinase at 1 uM
[6] = target: Tyrosine-protein kinase ZAP-70 (Homo sapiens) (UniProt P43403); experiment: Activity of human ZAP70 kinase at 1 uM; how it was run: as §1
[7] = target: Dual specificity mitogen-activated protein kinase kinase 4 (Mus musculus) (UniProt P47809); experiment: Activity of mouse MKK4 kinase at 1 uM; how it was run: as §1
[8] = target: Serine/threonine-protein kinase DCLK2 (Homo sapiens) (UniProt Q8N568); experiment: Activity of human DCAMKL2 kinase at 1 uM; how it was run: as §2
[9] = target: Mitogen-activated protein kinase 10 (Homo sapiens) (UniProt P53779); experiment: Activity of human JNK3 kinase at 1 uM; how it was run: as §2
[10] = target: Tyrosine-protein kinase Fer (Homo sapiens) (UniProt P16591); experiment: Activity of human Fer kinase at 1 uM; how it was run: as §2
[11] = test system: SK-OV-3; experiment: Antiproliferative activity against human SKOV3 cells after 96 hrs by BrdU cell proliferation ELISA; format: functional, cell-based; settings: SK-OV-3, 96 h
[12] = target: Casein kinase I isoform delta (Homo sapiens) (UniProt P48730); experiment: Activity of human CK1delta kinase at 1 uM; how it was run: as §2
[13] = target: Serine/threonine-protein kinase PAK 5 (Homo sapiens) (UniProt Q9P286); experiment: Activity of human PAK5 kinase at 1 uM; how it was run: as §1
[14] = test system: PC-3; experiment: Cell cycle arrest in human PC3 cells by accumulation at G2/M phase at 4 uM after 24 hrs by flow cytometry relative to control; format: functional
How it was run: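 DNA content profiles by flow cytometry of PC-3 prostate tumor cells exposed to drug diluted in DMSO for 24 or 48 h. Phase distribution was compared with DMSO-treated control cells.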

[15] = target: Tyrosine-protein kinase Lyn (Homo sapiens) (UniProt P07948); experiment: Activity of human Lyn kinase at 1 uM; how it was run: as §2
[16] = test system: PC-3; experiment: Increase in mitotis in human PC3 cells assessed as mitotic cell count after 24 hrs; format: functional
How it was run: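 Cultured cells were exposed to drug for 24 h and stained with MPM2 (mitotic marker) and Hoechst. Cells were imaged on a high-content imaging system, and the percentage of Hoechst-stained cells positive for MPM2 was calculated.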

[17] = Inhibition of PKA by radioactive flashplate assay
[18] = target: Ephrin type-A receptor 1 (Homo sapiens) (UniProt P21709); experiment: Inhibition of EphA1 kinase at 1 uM
How it was run: (§3)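 Single-point screen within a 226-kinase panel, with compound at 1 μM and ATP at 10 μM in all assays.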

[19] = target: Serine/threonine-protein kinase WNK3 (Homo sapiens) (UniProt Q9BYP7); experiment: Activity of human WNK3 kinase at 1 uM; how it was run: as §1
[20] = target: Phosphatidylinositol 4,5-bisphosphate 3-kinase catalytic subunit gamma isoform (Homo sapiens) (UniProt P48736); experiment: Activity of human PI 3-kinase gamma at 1 uM; how it was run: as §2
[21] = target: Ephrin type-B receptor 1 (Homo sapiens) (UniProt P54762); experiment: Inhibition of EphB1 kinase at 1 uM; how it was run: as §3
[22] = target: Eukaryotic elongation factor 2 kinase (Homo sapiens) (UniProt O00418); experiment: Activity of human eEF-2K kinase at 1 uM
How it was run: (§4)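 Single-concentration screen across a 226-kinase panel run by an outside provider; test compound at 1 μM with 10 μM ATP in every assay. Other conditions not detailed.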

[23] = target: Platelet-derived growth factor receptor alpha (Homo sapiens) (UniProt P16234); experiment: Activity of human PDGFRalpha kinase at 1 uM; how it was run: as §1
[24] = target: Serine/threonine-protein kinase BRSK1 (Homo sapiens) (UniProt Q8TDC3); experiment: Activity of human BrSK1 kinase at 1 uM
[25] = target: Serine/threonine-protein kinase Nek3 (Homo sapiens) (UniProt P51956); experiment: Activity of human NEK3 kinase at 1 uM; how it was run: as §1
[26] = target: Tyrosine-protein kinase SYK (Homo sapiens) (UniProt P43405); experiment: Activity of human Syk kinase at 1 uM; how it was run: as §1
[27] = target: Ephrin type-A receptor 1 (Homo sapiens) (UniProt P21709); experiment: Activity of human EphA1 kinase at 1 uM; how it was run: as §2
[28] = test system: PC-3; experiment: Cell cycle arrest in human PC3 cells by accumulation at >4N phase at 4 uM after 48 hrs by flow cytometry relative to control; format: functional
[29] = target: SRSF protein kinase 3 (Homo sapiens) (UniProt Q9UPE1); experiment: Activity of human MSSK1 kinase at 1 uM
[30] = Inhibition of Abl kinase at 1 uM
[31] = target: Fibroblast growth factor receptor 1 (Homo sapiens) (UniProt P11362); experiment: Activity of human FGFR1 kinase at 1 uM; how it was run: as §2
[32] = test system: PC-3; experiment: Induction of apoptosis in human PC3 cells assessed as PARP cleavage at 4 uM after 24 hrs by Western blot method; format: functional, cell-based
[33] = target: Tyrosine-protein kinase Lck (Homo sapiens) (UniProt P06239); experiment: Activity of human Lck kinase at 1 uM; how it was run: as §2
[34] = target: Vascular endothelial growth factor receptor 1 (Homo sapiens) (UniProt P17948); experiment: Activity of human Flt1 kinase at 1 uM; how it was run: as §2
[35] = target: Tyrosine-protein kinase JAK3 (Homo sapiens) (UniProt P52333); experiment: Activity of human JAK3 kinase at 1 uM
[36] = target: Tyrosine-protein kinase Fgr (Homo sapiens) (UniProt P09769); experiment: Activity of human FGR kinase at 1 uM; how it was run: as §2
[37] = target: BDNF/NT-3 growth factors receptor (Homo sapiens) (UniProt Q16620); experiment: Activity of human TrkB kinase at 1 uM; how it was run: as §4
[38] = target: Serine/threonine-protein kinase WNK2 (Homo sapiens) (UniProt Q9Y3S1); experiment: Activity of human WNK2 kinase at 1 uM; how it was run: as §4
[39] = target: G protein-coupled receptor kinase 5 (Homo sapiens) (UniProt P34947); experiment: Activity of human GRK5 kinase at 1 uM; how it was run: as §2
[40] = target: Tyrosine-protein kinase Blk (Mus musculus) (UniProt P16277); experiment: Activity of mouse Blk kinase at 1 uM; how it was run: as §4
[41] = target: Testis-specific serine/threonine-protein kinase 2 (Homo sapiens) (UniProt Q96PF2); experiment: Activity of human TSSK2 kinase at 1 uM; how it was run: as §1
[42] = target: Ephrin type-A receptor 3 (Homo sapiens) (UniProt P29320); experiment: Activity of human EphA3 kinase at 1 uM

Sequence of Ephrin type-A receptor 1 (Homo sapiens) (P21709 whole entry): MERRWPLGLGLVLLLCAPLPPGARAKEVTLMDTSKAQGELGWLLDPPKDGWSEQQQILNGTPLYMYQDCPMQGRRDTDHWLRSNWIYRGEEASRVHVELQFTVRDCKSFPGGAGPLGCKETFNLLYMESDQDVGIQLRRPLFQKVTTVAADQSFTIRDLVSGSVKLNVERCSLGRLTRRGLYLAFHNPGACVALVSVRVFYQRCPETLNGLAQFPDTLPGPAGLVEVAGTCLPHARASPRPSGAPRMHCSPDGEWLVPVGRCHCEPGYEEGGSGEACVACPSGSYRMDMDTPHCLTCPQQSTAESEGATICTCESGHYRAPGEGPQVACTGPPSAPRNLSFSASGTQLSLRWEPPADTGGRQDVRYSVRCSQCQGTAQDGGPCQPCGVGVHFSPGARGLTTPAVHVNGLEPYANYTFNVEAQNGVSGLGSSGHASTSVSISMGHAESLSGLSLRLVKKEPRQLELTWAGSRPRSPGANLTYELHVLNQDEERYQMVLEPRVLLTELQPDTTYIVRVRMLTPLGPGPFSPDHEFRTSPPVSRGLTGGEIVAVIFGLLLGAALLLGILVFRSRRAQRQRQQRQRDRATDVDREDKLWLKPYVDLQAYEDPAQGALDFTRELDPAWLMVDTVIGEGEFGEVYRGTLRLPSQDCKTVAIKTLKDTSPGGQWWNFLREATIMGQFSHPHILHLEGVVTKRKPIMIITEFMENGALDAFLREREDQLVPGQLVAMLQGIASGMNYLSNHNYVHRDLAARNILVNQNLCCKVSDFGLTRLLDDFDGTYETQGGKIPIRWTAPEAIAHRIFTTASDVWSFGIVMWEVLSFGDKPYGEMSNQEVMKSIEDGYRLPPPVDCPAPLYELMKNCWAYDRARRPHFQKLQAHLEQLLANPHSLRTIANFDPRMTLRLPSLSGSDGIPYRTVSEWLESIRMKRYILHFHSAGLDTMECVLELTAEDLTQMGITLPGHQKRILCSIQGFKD
Sequence of Vascular endothelial growth factor receptor 1 (Homo sapiens) (P17948 whole entry): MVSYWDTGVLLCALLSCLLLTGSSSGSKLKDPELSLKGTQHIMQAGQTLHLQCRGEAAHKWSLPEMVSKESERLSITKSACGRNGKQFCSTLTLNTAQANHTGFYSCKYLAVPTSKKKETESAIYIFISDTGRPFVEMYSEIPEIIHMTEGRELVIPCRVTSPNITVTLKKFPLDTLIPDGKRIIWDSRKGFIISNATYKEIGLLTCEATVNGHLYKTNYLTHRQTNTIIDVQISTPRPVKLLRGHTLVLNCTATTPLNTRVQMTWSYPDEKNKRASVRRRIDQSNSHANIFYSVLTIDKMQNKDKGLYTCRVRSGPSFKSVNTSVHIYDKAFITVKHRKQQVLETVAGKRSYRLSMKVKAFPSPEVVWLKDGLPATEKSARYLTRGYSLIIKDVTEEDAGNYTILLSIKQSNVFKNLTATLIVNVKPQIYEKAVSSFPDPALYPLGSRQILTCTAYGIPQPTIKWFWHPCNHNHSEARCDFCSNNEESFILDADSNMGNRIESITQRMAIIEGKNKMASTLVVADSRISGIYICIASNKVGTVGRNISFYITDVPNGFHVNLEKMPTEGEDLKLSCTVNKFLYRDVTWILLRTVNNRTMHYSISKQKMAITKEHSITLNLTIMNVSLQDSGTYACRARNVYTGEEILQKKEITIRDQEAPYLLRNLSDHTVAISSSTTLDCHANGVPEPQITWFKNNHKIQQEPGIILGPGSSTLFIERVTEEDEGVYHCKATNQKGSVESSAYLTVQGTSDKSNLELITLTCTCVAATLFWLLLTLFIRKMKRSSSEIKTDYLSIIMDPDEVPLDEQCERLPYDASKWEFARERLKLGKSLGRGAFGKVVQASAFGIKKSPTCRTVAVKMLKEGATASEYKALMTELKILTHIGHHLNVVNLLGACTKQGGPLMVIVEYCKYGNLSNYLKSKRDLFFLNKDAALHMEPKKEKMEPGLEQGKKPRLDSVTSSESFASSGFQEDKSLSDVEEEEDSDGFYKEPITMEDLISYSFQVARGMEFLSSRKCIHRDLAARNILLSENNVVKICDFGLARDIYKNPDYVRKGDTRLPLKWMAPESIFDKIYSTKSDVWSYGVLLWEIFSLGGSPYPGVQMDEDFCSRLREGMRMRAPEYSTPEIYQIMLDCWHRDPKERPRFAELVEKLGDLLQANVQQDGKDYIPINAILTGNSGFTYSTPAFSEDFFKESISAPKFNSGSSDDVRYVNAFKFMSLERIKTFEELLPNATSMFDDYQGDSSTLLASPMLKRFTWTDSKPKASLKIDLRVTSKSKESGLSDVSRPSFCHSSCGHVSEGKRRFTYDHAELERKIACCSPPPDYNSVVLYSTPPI
Sequence of Platelet-derived growth factor receptor alpha (Homo sapiens) (P16234 whole entry): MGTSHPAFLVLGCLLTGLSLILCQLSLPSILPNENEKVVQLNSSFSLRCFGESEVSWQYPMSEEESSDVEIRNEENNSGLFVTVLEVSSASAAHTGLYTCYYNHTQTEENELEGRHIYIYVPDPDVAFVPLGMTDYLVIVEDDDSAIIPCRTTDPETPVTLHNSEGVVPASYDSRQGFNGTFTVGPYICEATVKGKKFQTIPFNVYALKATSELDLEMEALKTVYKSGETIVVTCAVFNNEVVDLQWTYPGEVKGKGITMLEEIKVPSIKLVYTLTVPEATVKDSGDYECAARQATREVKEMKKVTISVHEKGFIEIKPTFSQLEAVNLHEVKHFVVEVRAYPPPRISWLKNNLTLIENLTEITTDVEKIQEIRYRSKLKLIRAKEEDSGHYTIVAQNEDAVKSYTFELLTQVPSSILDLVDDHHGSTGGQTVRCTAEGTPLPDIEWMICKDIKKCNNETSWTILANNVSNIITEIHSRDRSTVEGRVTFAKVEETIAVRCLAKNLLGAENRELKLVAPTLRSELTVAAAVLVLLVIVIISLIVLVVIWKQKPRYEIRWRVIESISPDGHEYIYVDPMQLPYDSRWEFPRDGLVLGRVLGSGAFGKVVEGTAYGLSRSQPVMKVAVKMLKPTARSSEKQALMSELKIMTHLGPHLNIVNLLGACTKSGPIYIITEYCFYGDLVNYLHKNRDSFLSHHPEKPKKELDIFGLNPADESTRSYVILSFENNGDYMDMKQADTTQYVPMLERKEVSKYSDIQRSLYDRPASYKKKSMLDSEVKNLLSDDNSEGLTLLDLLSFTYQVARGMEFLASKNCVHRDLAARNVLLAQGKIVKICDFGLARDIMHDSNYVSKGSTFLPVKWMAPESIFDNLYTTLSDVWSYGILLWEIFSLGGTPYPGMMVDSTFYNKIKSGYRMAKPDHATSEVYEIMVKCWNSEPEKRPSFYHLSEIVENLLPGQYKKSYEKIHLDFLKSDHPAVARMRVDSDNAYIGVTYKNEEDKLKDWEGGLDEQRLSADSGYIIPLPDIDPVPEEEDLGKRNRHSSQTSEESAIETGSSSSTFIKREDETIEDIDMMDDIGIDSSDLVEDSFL
Sequence of Eukaryotic elongation factor 2 kinase (Homo sapiens) (O00418 whole entry): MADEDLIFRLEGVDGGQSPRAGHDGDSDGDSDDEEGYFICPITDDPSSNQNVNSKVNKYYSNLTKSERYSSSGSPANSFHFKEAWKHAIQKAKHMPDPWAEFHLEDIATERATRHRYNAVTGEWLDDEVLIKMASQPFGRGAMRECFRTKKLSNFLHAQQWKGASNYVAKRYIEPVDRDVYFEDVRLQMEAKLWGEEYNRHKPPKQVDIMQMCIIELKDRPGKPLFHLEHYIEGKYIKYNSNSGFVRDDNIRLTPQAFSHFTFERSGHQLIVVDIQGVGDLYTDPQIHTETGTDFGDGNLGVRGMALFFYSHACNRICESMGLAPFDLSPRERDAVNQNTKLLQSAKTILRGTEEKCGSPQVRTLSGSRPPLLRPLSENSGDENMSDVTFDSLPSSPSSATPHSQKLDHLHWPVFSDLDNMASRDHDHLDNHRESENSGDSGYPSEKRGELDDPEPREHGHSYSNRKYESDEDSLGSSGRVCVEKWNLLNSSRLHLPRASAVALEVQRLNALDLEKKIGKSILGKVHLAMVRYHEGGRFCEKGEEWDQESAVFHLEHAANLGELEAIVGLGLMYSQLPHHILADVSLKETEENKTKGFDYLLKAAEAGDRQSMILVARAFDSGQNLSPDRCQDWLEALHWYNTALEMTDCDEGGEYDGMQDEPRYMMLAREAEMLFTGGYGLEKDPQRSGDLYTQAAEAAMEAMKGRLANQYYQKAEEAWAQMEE
Sequence of Serine/threonine-protein kinase DCLK2 (Homo sapiens) (Q8N568 whole entry): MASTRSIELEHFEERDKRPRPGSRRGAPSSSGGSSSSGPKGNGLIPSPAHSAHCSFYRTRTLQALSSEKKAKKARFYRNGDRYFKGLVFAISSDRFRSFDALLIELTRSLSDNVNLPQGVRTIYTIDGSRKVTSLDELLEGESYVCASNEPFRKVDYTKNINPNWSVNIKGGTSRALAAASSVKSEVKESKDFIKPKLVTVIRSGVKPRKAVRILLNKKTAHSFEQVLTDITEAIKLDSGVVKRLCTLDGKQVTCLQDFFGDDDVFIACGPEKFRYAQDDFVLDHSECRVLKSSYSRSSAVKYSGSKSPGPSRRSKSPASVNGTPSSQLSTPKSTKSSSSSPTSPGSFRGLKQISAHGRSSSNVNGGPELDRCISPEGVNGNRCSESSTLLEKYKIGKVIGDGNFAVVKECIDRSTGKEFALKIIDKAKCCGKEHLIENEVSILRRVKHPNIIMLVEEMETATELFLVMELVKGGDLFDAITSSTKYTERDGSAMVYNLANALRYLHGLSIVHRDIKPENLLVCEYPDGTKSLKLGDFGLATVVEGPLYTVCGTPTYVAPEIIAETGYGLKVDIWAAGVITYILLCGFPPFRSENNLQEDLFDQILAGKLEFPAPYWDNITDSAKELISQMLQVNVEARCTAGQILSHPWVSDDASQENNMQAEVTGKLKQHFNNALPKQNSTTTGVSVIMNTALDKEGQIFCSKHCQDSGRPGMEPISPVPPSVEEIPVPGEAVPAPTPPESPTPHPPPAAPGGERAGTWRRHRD

Activity [1]: 110% | IC50 [2]: 110 nM | Activity [3]: 80% | IC50 [4]: > 100000 nM | Activity [5]: 90% | Activity [6]: 96% | Activity [7]: 120% | Activity [8]: 103% | Activity [9]: 125% | Activity [10]: 57% | IC50 [11]: 530 nM | Activity [12]: 129% | Activity [13]: 100% | Activity [15]: 46% | IC50 [17]: 19000 nM | inhibition [18]: 71% | Activity [19]: 88% | Activity [20]: 106% | inhibition [21]: 65% | Activity [22]: 123% | Activity [23]: 110% | Activity [24]: 92% | Activity [25]: 95% | Activity [26]: 99% | Activity [27]: 29% | Activity [29]: 100% | inhibition [30]: 76% | Activity [31]: 43% | Activity [33]: 59% | Activity [34]: 65% | Activity [35]: 100% | Activity [36]: 36% | Activity [37]: 112% | Activity [38]: 109% | Activity [39]: 109% | Activity [40]: 53% | Activity [41]: 101% | Activity [42]: 88%
Structure (SMILES): O=C(O)c1ccc(Nc2ncc3c(n2)-c2ccc(Cl)cc2C(c2c(F)cccc2F)=NC3)cc1 [MLN-8054]
Activity [14]: 58.8% | Activity [16]: 12% | Activity [28]: 21.4% | Activity [32]: Active
